Tests used:
Type in all cases: functional
Details in all cases: read-out: GI
NCI-H522 = test: Antitumor activity against human NCI-H522 cells assessed as growth inhibition at 10 uM relative to control
How it was run: (§1)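 After drug addition, plates were incubated 48 h at 37 °C under 5% CO2. Adherent cells were fixed with cold TCA (10% final, 60 min, 4 °C) and suspension cells with 16% final TCA. Staining used 0.4% SRB in 1% acetic acid, solubilized in 10 mM trizma, read at A515. Percent growth was calculated from time-zero, control and treated absorbances.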

SNB-19 = test: Antitumor activity against human SNB-19 cells assessed as growth inhibition at 10 uM relative to control
How it was run: (§2)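 Drug exposure 48 h at 37 °C, 5% CO2. Adherent cells fixed with cold TCA (10% final), suspension cells with TCA (16% final). Stained with 0.4% SRB in 1% acetic acid, dissolved in 10 mM Tris, A515. Growth relative to time-zero and untreated control.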

HOP-62 = test: Antitumor activity against human HOP-62 cells assessed as growth inhibition at 10 uM relative to control; how it was run: as §1
SW-620 = test: Antitumor activity against human SW-620 cells assessed as growth inhibition at 10 uM relative to control; how it was run: as §2
COLO 205 = test: Antitumor activity against human COLO 205 cells assessed as growth inhibition at 10 uM relative to control; how it was run: as §1
DU-145 = test: Antitumor activity against human DU-145 cells assessed as growth inhibition at 10 uM relative to control; how it was run: as §1
SK-MEL-2 = test: Antitumor activity against human SK-MEL-2 cells assessed as growth inhibition at 10 uM relative to control; how it was run: as §1
MCF7 = test: Antitumor activity against human MCF7 cells assessed as growth inhibition at 10 uM relative to control; how it was run: as §1
HCT-116 = test: Antitumor activity against human HCT-116 cells assessed as growth inhibition at 10 uM relative to control; how it was run: as §1
SK-OV-3 = test: Antitumor activity against human SK-OV-3 cells assessed as growth inhibition at 10 uM relative to control; how it was run: as §2
SK-MEL-28 = test: Antitumor activity against human SK-MEL-28 cells assessed as growth inhibition at 10 uM relative to control; how it was run: as §2
K562 = test: Antitumor activity against human K562 cells assessed as growth inhibition at 10 uM relative to control; how it was run: as §1
UACC-257 = test: Antitumor activity against human UACC-257 cells assessed as growth inhibition at 10 uM relative to control; how it was run: as §2
MDA-MB-468 = test: Antitumor activity against human MDA-MB-468 cells assessed as growth inhibition at 10 uM relative to control; how it was run: as §1
CAKI-1 = test: Antitumor activity against human CAKI-1 cells assessed as growth inhibition at 10 uM relative to control; how it was run: as §1
T47D = test: Antitumor activity against human T47D cells assessed as growth inhibition at 10 uM relative to control; how it was run: as §2
ACHN = test: Antitumor activity against human ACHN cells assessed as growth inhibition at 10 uM relative to control; how it was run: as §1
OVCAR-4 = test: Antitumor activity against human OVCAR-4 cells assessed as growth inhibition at 10 uM relative to control; how it was run: as §1
U-251 = test: Antitumor activity against human U-251 cells assessed as growth inhibition at 10 uM relative to control; how it was run: as §2
NCI/ADR-RES = test: Antitumor activity against human NCI-ADR-RES cells assessed as growth inhibition at 10 uM relative to control; how it was run: as §1
KM12 = test: Antitumor activity against human KM12 cells assessed as growth inhibition at 10 uM relative to control; how it was run: as §1
LOX IMVI = test: Antitumor activity against human LOX IMVI cells assessed as growth inhibition at 10 uM relative to control; how it was run: as §1
SNB-75 = test: Antitumor activity against human SNB-75 cells assessed as growth inhibition at 10 uM relative to control; how it was run: as §2
SF-539 = test: Antitumor activity against human SF-539 cells assessed as growth inhibition at 10 uM relative to control; how it was run: as §1
SF-268 = test: Antitumor activity against human SF-268 cells assessed as growth inhibition at 10 uM relative to control; how it was run: as §1
NCI-H23 = test: Antitumor activity against human NCI-H23 cells assessed as growth inhibition at 10 uM relative to control; how it was run: as §1
UACC-62 = test: Antitumor activity against human UACC-62 cells assessed as growth inhibition at 10 uM relative to control; how it was run: as §2
MDA-MB-231 = test: Antitumor activity against human MDA-MB-231 cells assessed as growth inhibition at 10 uM relative to control; how it was run: as §1
UO-31 = test: Antitumor activity against human UO-31 cells assessed as growth inhibition at 10 uM relative to control; how it was run: as §2
SK-MEL-5 = test: Antitumor activity against human SK-MEL-5 cells assessed as growth inhibition at 10 uM relative to control; how it was run: as §2
PC-3 = test: Antitumor activity against human PC-3 cells assessed as growth inhibition at 10 uM relative to control; how it was run: as §1
786-0 = test: Antitumor activity against human 786-0 cells assessed as growth inhibition at 10 uM relative to control; how it was run: as §1
A549 = test: Antitumor activity against human A549 cells assessed as growth inhibition at 10 uM relative to control; how it was run: as §1
CCRF-CEM = test: Antitumor activity against human CCRF-CEM cells assessed as growth inhibition at 10 uM relative to control; how it was run: as §1
RPMI-8226 = test: Antitumor activity against human RPMI-8226 cells assessed as growth inhibition at 10 uM relative to control; how it was run: as §1
OVCAR-3 = test: Antitumor activity against human OVCAR-3 cells assessed as growth inhibition at 10 uM relative to control; how it was run: as §1
RXF 393 = test: Antitumor activity against human RXF 393 cells assessed as growth inhibition at 10 uM relative to control; how it was run: as §1
Malme-3M = test: Antitumor activity against human Malme-3M cells assessed as growth inhibition at 10 uM relative to control; how it was run: as §1
HOP-92 = test: Antitumor activity against human HOP-92 cells assessed as growth inhibition at 10 uM relative to control; how it was run: as §1
HT-29 = test: Antitumor activity against human HT-29 cells assessed as growth inhibition at 10 uM relative to control; how it was run: as §1
HCT-15 = test: Antitumor activity against human HCT-15 cells assessed as growth inhibition at 10 uM relative to control; how it was run: as §1
NCI-H226 = test: Antitumor activity against human NCI-H226 cells assessed as growth inhibition at 10 uM relative to control; how it was run: as §1
MOLT-4 = test: Antitumor activity against human MOLT-4 cells assessed as growth inhibition at 10 uM relative to control; how it was run: as §1
BT-549 = test: Antitumor activity against human BT-549 cells assessed as growth inhibition at 10 uM relative to control; how it was run: as §1
SN12C = test: Antitumor activity against human SN12C cells assessed as growth inhibition at 10 uM relative to control; how it was run: as §2
SR = test: Antitumor activity against human SR cells assessed as growth inhibition at 10 uM relative to control; how it was run: as §2

Work on `N#Cc1c(-c2ccc(Cl)cc2)nc(N/N=C/c2cccc(O)c2)nc1N1CCOCC1` yielded an inhibition of growth at 10 µM (NCI-H522) of 25.2%, an inhibition of growth at 10 µM (SNB-19) of 13.1% and an inhibition of growth at 10 µM (HOP-62) of 21.2%. It also gave an inhibition of growth at 10 µM (SW-620) of 35.2%, an inhibition of growth at 10 µM (COLO 205) of 14.8% and an inhibition of growth at 10 µM (DU-145) of 36.6%. For the same compound, the inhibition of growth at 10 µM (SK-MEL-2) was < 1%, the inhibition of growth at 10 µM (MCF7) was < 39.9% and the inhibition of growth at 10 µM (HCT-116) was 42.1%. The inhibition of growth at 10 µM (SK-OV-3) was < 1%, the inhibition of growth at 10 µM (SK-MEL-28) was 22.9% and the inhibition of growth at 10 µM (K562) was 54.9%. For the same compound, the inhibition of growth at 10 µM (UACC-257) was < 1%, the inhibition of growth at 10 µM (MDA-MB-468) was 12.6% and the inhibition of growth at 10 µM (CAKI-1) was 29.9%. For the same compound, the inhibition of growth at 10 µM (T47D) was 35.4%, the inhibition of growth at 10 µM (ACHN) was 39.1% and the inhibition of growth at 10 µM (OVCAR-4) was < 1%. For the same compound, the inhibition of growth at 10 µM (U-251) was 14.2%, the inhibition of growth at 10 µM (NCI/ADR-RES) was 35.1% and the inhibition of growth at 10 µM (KM12) was 24%. The inhibition of growth at 10 µM (LOX IMVI) was 38.2%, the inhibition of growth at 10 µM (SNB-75) was 53.9% and the inhibition of growth at 10 µM (SF-539) was 32.2%. For the same compound, the inhibition of growth at 10 µM (SF-268) was 18.1%, the inhibition of growth at 10 µM (NCI-H23) was < 1% and the inhibition of growth at 10 µM (UACC-62) was < 1%. For the same compound, the inhibition of growth at 10 µM (MDA-MB-231) was < 1%, the inhibition of growth at 10 µM (UO-31) was 64.3% and the inhibition of growth at 10 µM (SK-MEL-5) was 23.5%. The inhibition of growth at 10 µM (PC-3) was 36.2%, the inhibition of growth at 10 µM (786-0) was 35.7% and the inhibition of growth at 10 µM (A549) was 27.3%. For the same compound, the inhibition of growth at 10 µM (CCRF-CEM) was 63.8%, the inhibition of growth at 10 µM (RPMI-8226) was 62.6% and the inhibition of growth at 10 µM (OVCAR-3) was 22.3%. For the same compound, the inhibition of growth at 10 µM (RXF 393) was < 1%, the inhibition of growth at 10 µM (Malme-3M) was < 1% and the inhibition of growth at 10 µM (HOP-92) was 36.7%. For the same compound, the inhibition of growth at 10 µM (HT-29) was 30.2%, the inhibition of growth at 10 µM (HCT-15) was 55.3% and the inhibition of growth at 10 µM (NCI-H226) was 36.7%. For the same compound, the inhibition of growth at 10 µM (MOLT-4) was 60.2%, the inhibition of growth at 10 µM (BT-549) was 26.9% and the inhibition of growth at 10 µM (SN12C) was 21.7%. It also gave an inhibition of growth at 10 µM (SR) of 95.3%.
